Screening results (PubChem)
PAFAH1B3 FP inh: blocks human PAF acetylhydrolase 1B catalytic subunit 3 | Q15102 | 340,000 compounds, 0.28% hits | recombinant PAFAH1B3, FP-rhodamine probe, fluorescence polarization | inhibition, % at 3.39 µM;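 active = inhibition above the screen-wide average of all tested compounds plus 3 SD, cut at about 25% in these data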;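 note: 0% = enzyme with DMSO only and 100% = wells lacking PAFAH1B3 protein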
Target sequence (Q15102 whole entry, looked up): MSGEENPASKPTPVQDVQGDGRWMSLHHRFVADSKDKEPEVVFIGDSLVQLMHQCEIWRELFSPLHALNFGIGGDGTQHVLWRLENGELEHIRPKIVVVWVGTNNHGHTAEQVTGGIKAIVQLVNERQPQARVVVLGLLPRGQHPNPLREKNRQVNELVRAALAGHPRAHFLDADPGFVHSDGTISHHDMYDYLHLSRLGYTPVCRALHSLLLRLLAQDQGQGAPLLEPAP
HTRA1 inhibitor: blocks human HTRA1 serine peptidase. Q92743. recombinant HTRA1, FP-rhodamine activity-based probe, fluorescence polarization. inhibition, % at 5.96 µM. 340,000 compounds, 0.5% hits. AID 504803; in the data active = inhibition above about 36%;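 note: 0% = enzyme with DMSO and 100% = wells lacking enzyme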
PAFAH1B2 inh: blocks human PAF acetylhydrolase 1b catalytic subunit 2; P68402; recombinant PAFAH1B2, FP-rhodamine activity probe, fluorescence polarization; inhibition, % at 3.39 µM; 340,000 compounds, 1.2% hits; AID 492953;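 active = inhibition above the mean of all tested compounds plus 3 SD, cut at about 24% in these data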;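 note: 0% = enzyme with DMSO and 100% = wells lacking PAFAH1B2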
pPAFAH FP inh: pPAFAH (human) enzyme inhibition | recombinant pPAFAH, FP-rhodamine probe fluorescence polarization | 330,000 compounds, 1.5% hits | Q13093 | inhibition, % at 3.39 µM;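 active = inhibition above the mean inhibition across the screen plus 3 SD, cut at about 25% in these data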;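 note: inhibitors block binding of the rhodamine activity-based probe so polarization drops; 0% = enzyme with DMSO and 100% = wells lacking pPAFAH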
Target sequence (Q13093 whole entry, looked up): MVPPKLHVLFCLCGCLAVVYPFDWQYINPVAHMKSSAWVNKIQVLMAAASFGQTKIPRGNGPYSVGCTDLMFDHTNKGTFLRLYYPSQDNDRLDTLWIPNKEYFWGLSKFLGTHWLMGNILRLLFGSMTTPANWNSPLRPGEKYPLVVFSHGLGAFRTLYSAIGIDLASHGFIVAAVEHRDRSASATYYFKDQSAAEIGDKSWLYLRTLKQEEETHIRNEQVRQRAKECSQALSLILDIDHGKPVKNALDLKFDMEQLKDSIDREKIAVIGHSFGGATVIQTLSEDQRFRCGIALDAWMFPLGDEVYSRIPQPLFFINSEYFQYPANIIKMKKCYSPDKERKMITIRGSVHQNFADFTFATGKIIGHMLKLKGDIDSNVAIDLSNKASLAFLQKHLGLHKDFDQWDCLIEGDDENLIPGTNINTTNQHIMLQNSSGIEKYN
PAFAH2 inh: inhibitors of human PAFAH2; recombinant PAFAH2, FP-rhodamine activity probe, fluorescence polarization; inhibition, % at 3.39 µM; 340,000 compounds, 0.99% hits; AID 492956;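 active = inhibition above the mean over all tested compounds plus 3 SD, cut at about 30% in these data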;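 note: inhibitors block probe labeling of enzyme so polarization drops; 0% = enzyme with DMSO and 100% = wells lacking PAFAH2 protein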
mABHD4 FP: inhibitors of mouse ABHD4; inhibition, % at 8.92 µM; AID 720543; purified mABHD4, FP-Rh probe fluorescence polarization; 370,000 compounds, 0.54% hits;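 active = inhibition exceeding the mean over every tested compound plus 3 SD, cut at about 30% in these data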;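 note: 0% = plate median of compound wells and 100% = S159A mutant with DMSO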
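Assay system: mABHD4 protein; medium: HEPES pH 7.0, NaCl, Pluronic buffer; dosing: 8.92 µM, single dose; schedule: 45 min + 60 min at 25 °C; signal: FP readout, ex 525 nm / em 598 nm; read-out: normalized percent inhibition of probe labeling; repeats: single replicate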
Starred values were filed as active, the others as inactive; . = no result shown. Shown are actives, neighbours in structure and some others; about 2.8% of the full set was active somewhere.

SMILES | PAFAH1B3 FP inh | HTRA1 inhibitor | PAFAH1B2 inh | pPAFAH FP inh | PAFAH2 inh | mABHD4 FP
COc1cc(NC(=O)c2ccc(COc3ccccc3Br)o2)cc(OC)c1OC | 13 | -14 | 8 | 26* | 1 | -5
COc1ccc(OC)c(/C=N/c2oc(-c3ccco3)c(-c3ccco3)c2C#N)c1 | 5 | 13 | 5 | 30* | 11 | 15
COC(CNC(=O)[C@H](Cc1ccccc1)NC1(C(=O)NC2CCCCC2)CCC1)OC | . | . | . | . | . | 3
N/C(=N\OC(=O)C12CC3CC(CC(C3)C1)C2)c1ccccn1 | 7 | -2 | 24* | -1 | 20 | -5
CC(=O)C[C@@H](O)CC(=O)[C@H]1OC(=O)CCCCCc2ccccc21 | 13 | -5 | 7 | 5 | 0 | 1
O=C(O)c1ccc(-n2nnnc2SCc2ccccc2Br)cc1 | 5 | -11 | 27* | 1 | 1 | -7
O=S1(=O)CCOC[C@H](c2ccccc2)N1Cc1ccccc1F | 3 | 3 | 29* | 3 | -5 | -6
O=C(CN1C(=O)NC2(CCCCC2)C1=O)Nc1cccc(Cl)c1Cl | 5 | 1 | 7 | 5 | 0 | 8
O=c1[nH]n2c(=O)c3c([nH]c2c1N=Nc1cccc(Cl)c1)CCCC3 | 14 | 17 | 34* | 31* | 30* | 19
O=C(COC(=O)C1CC2C=CC1C2)Nc1ccccc1F (stereo not drawn) | 3 | 7 | -1 | 24 | 34* | 4
C#CCCN([C@@H](CC(C)C)C(=O)OC)S(=O)(=O)c1ccc(F)cc1Br | . | . | . | . | . | -7
O=[N+]([O-])c1cc(C=Nc2cccc3c(O)cccc23)ccc1Cl | . | . | . | 25* | . | .
CCCOc1cc(N(CC)CC)ccc1/C=C(/C#N)c1nc2ccc(C)cc2[nH]1 | 3 | 12 | -4 | 19 | -4 | 9
COc1cc(/C=C2\C(=O)NN(c3ccccc3)C2=O)cc([N+](=O)[O-])c1O | 15 | 10 | 4 | 8 | 19 | 27
COc1cc(NC(=O)COC(=O)/C=C/c2ccc(O)c(OC)c2)cc(OC)c1 | 3 | -2 | -2 | 1 | 29 | -5
O=S(=O)(Nc1ccc2cn[nH]c2c1)c1ccc(Cl)cc1 | 12 | 3 | 32* | 1 | 17 | .
O=C(c1cc(-c2ccco2)on1)N1CCCc2ccccc21 | -1 | -6 | 2 | 25* | 6 | -8
O=C(NNC(=O)c1cccnc1)NC1CCCCC1 | -5 | 3 | 3 | -2 | -2 | 0
O=C(c1ccc(COc2ccc(Br)cc2)o1)N1N=C(C(F)F)CC1(O)C(F)F (stereo not drawn) | -2 | -22 | 29* | 10 | -2 | -37
O=S(=O)(NCC(c1ccc2c(c1)OCO2)N1CCOCC1)c1ccc(Br)cc1 (stereo not drawn) | 3 | 13 | 25* | 8 | -2 | 1
CCCC(C)NC(=O)COC(=O)c1cc(Br)c(Br)s1 (stereo not drawn) | 7 | 7 | -1 | 8 | 24 | 4
CC(=O)NC(c1ccc(C)cc1)c1cc([N+](=O)[O-])c2cccnc2c1O (stereo not drawn) | 4 | 30 | 5 | 28* | 9 | 12
COc1ccc2c(c1)CN1CN(C3CCCC3)S(=O)(=O)CC21 (stereo not drawn) | . | . | . | . | . | -1
COc1ccc(NC(=O)COC(=O)Cc2ccsc2)c(OC)c1 | 9 | -2 | -2 | 30* | 7 | -6
O=C(COC(=O)c1ccccn1)NCc1cccc(Cl)c1 | 3 | -7 | 0 | . | 6 | 2
SMILES | PAFAH1B3 FP inh | HTRA1 inhibitor | PAFAH1B2 inh | pPAFAH FP inh | PAFAH2 inh | mABHD4 FP
O=C(Nc1ccc(Cl)cc1)[C@@H]1[C@@H]2C(=O)N(c3cccc(F)c3)C(=O)[C@@H]2[C@H]2C=CC=NN21 | -5 | -17 | 6 | 3 | 30 | -3
CCCn1c(=O)c2ccccc2n2c(Sc3nnnn3-c3ccccc3)nnc12 | 8 | 7 | -3 | 27* | -7 | 5
COc1cccc(NC(=O)n2ccc3ccc(-c4ccc5cc[nH]c5c4)cc32)c1 | . | . | . | . | . | -44
O=C(Cc1ccc(Br)cc1)NCCc1ccc(Cl)cc1Cl | -2 | -15 | 27* | 0 | -4 | -9
O=c1[nH]c(SCc2ccc(Cl)cc2)nc2ccccc12 | 12 | -17 | 26* | 8 | -2 | -4
Cc1ccc(C)c(NC(=S)NNC(=O)c2csc3c2CCCC3)c1 | -2 | -6 | 2 | 12 | 1 | 10
Cc1cc2c(s1)c1cnn(Cc3cc(F)c(F)cc3F)c(=O)c1n2C | . | . | . | . | . | -6
CC(C)(C)c1cc[n+](C2=C([O-])c3ccccc3C(=O)/C2=N\S(=O)(=O)c2cccs2)cc1 | . | . | . | 12 | . | 5
COC/C=C/C1=CC2=CC(=O)C(C)(OC(=O)c3cnc4ccccc4n3)C(=O)C2=CN1C1CCCCC1 (stereo not drawn) | . | . | . | 10 | . | .
O=C(O)CCN1C(=O)/C(=C\c2cccc(OCc3ccccc3)c2)SC1=S | 7 | -1 | 27* | 11 | -2 | 5
Cc1cccc(NS(=O)(=O)c2cccc(C(=O)N3CCCC3)c2)c1 | 0 | 1 | 2 | 27* | -2 | -4
COC1=C[C@H](C(=O)N[C@H]2CCCC[C@@H]2NC(C)=O)[C@H](C)[C@@H](c2ccccc2)CC1=O | . | . | . | . | . | -6
Clc1ccc(OCCn2ccnc2)c(Cl)c1 | 1 | -5 | -7 | 1 | 10 | 4
Cc1onc(-c2ccc(Cl)cc2)c1-c1ccnc(SCC(=O)Nc2ccc(C(C)C)cc2)n1 | -13 | 3 | 30* | 0 | -17 | -6
O=C(CCCCCBr)N1CCC(CC2CC(c3ccc(Cl)cc3)=NO2)(C(=O)NCC2CCCCC2)CC1 (stereo not drawn) | 9 | -6 | 3 | 15 | 1 | 2
CCOC(=O)CC[C@@H]1CC[C@]2(CCCN(Cc3cccs3)C2)O1 | . | . | . | . | . | 3
Cc1ccc(-c2csc(N)n2)cc1 | 3 | -4 | 70* | . | 12 | 11
O=C(NCCC1CCCCN1S(=O)(=O)c1ccccc1)C(=O)NCc1ccc(F)cc1 (stereo not drawn) | 2 | -10 | 27* | 10 | 1 | 5
